Results taken from ChEMBL document CHEMBL6115024 (J Med Chem, 2025).
Values belong to the molecule of their own block, whether it stands above or below them. Activity calls are given as the source filed them. The calls are words filed in the database; no cut-off is given here.

Tests used:
Albumin = Albumin (Homo sapiens, UniProt P02768); test: Binding affinity to CM5-chip immobilized human serum albumin assessed as fold change in equilibrium association constant by SPR analysis relative to semaglutide
Albumin, sequence (P02768 whole entry): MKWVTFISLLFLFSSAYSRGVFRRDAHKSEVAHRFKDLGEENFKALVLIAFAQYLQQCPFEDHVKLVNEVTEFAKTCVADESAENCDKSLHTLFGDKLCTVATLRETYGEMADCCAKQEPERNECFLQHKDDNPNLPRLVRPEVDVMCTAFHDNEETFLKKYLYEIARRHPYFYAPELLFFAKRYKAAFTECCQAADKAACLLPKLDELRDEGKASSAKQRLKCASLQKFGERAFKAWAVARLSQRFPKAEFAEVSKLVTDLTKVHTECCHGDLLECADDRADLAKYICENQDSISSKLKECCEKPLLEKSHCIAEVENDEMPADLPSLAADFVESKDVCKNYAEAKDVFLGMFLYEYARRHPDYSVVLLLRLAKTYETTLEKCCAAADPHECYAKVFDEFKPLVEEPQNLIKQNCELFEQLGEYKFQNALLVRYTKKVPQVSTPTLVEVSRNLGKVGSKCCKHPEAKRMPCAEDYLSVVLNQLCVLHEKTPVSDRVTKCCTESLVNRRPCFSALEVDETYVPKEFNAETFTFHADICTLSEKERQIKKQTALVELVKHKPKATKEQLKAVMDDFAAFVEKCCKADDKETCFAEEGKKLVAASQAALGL

[1] = molecular target: T1, Glucagon-like peptide 1 receptor (Homo sapiens, UniProt P43220); test: Agonist activity at GLP-1 receptor (unknown origin) overexpressed in CHO-K1 cells assessed as cAMP production incubated for 30 mins in presence of HSA by HitHunter cAMP assay; assay type: functional, cell-based
T1 sequence (P43220 whole entry): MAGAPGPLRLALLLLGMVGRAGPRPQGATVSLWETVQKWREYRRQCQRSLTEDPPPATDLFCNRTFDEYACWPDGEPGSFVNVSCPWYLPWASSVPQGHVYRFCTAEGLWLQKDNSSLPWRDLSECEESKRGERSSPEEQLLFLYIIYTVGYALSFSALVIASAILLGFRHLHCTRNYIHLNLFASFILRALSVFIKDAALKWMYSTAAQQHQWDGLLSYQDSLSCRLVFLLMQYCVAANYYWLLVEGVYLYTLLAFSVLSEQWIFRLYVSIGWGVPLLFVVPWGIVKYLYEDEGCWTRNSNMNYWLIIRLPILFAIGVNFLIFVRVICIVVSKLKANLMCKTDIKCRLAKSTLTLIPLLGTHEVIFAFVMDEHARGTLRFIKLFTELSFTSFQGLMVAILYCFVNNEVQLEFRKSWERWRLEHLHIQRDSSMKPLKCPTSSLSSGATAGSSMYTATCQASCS

[2] = molecular target: T1, Glucagon-like peptide 1 receptor; test: Agonist activity at GLP-1 receptor (unknown origin) overexpressed in CHO-K1 cells assessed as cAMP production incubated for 30 mins by HitHunter cAMP assay; assay type: functional, cell-based
Mus musculus [3] = test: Induction of glycemic control in db/db mouse assessed as reduction in macrovesicular steatosis in liver at 10 to 30 nmol/kg, sc treated for 8 weeks administered on every 2 days by H and E staining based analysis; assay type: functional, organism-based; conditions: dose 10-30 nmol/kg
Outline: (§1)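 After 8 weeks of sc dosing (10 or 30 nmol/kg every 2 days) of db/db mice, liver and iWAT fixed in 4% paraformaldehyde, paraffin-embedded, sectioned and H&E stained; adipocyte area and diameter distributions and liver steatosis, hypertrophy, ballooning scored.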

Mus musculus [4] = test: Blood glucose lowering effect in db/db mouse assessed as blood glucose level at 30 nmol/kg, sc treated for 8 weeks administered on every 2 days (reference value: 17 to 30 mmol/L); assay type: functional
Mus musculus [5] = test: Effect on liver weight in db/db mouse at 10 to 30 nmol/kg, sc treated for 8 weeks administered on every 2 days; assay type: functional, organism-based; conditions: dose 10-30 nmol/kg
Outline: (§2)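 db/db mice dosed sc with PBS or 10 or 30 nmol/kg every 2 days for 8 weeks; body weight, food and water intake recorded every 2 days; on day 59 heart, liver, iWAT and BAT excised and weighed; mean ± SEM, ANOVA with multiple comparisons.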

Mus musculus [6] = test: Induction of glycemic control in diet-induced obese C57BL/6 mouse assessed as reduction in fat mass at 3 to 100 nmol/kg, sc treated for 40 days administered on every 4 days; assay type: functional, organism-based; conditions: dose 3-100 nmol/kg, time 40.0 day
Outline: (§3)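 Male C57BL/6 mice fed 45% kcal fat diet from 6 to 18–20 weeks old, kept on diet, given sc PBS (100 μL) or 3–100 nmol/kg every 4 days for 40 days; glucose monitored; body weight, composition, blood chemistry and H&E histology of fixed liver and iWAT assessed post-treatment.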

Mus musculus [7] = test: Induction of glycemic control in diet-induced obese C57BL/6 mouse assessed as reduction in blood glucose level at 30 nmol/kg, sc treated for 40 days administered on every 4 days relative to control; assay type: functional, organism-based; conditions: time 40.0 day
Mus musculus [8] = test: Induction of glycemic control in db/db mouse assessed as reduction in microvesicular steatosis in liver at 10 to 30 nmol/kg, sc treated for 8 weeks administered on every 2 days by H and E staining based analysis; assay type: functional, organism-based; conditions: dose 10-30 nmol/kg; outline: as §1
Mus musculus [9] = test: Induction of glycemic control in db/db mouse assessed as reduction in polyphagia at 10 to 30 nmol/kg, sc treated for 8 weeks administered on every 2 days; assay type: functional, organism-based; conditions: dose 10-30 nmol/kg; outline: as §2
Mus musculus [10] = test: Induction of glycemic control in db/db mouse assessed as reduction in […] in liver at 10 to 30 nmol/kg, sc treated for 8 weeks administered on every 2 days by H and E staining based analysis; assay type: functional, organism-based; conditions: dose 10-30 nmol/kg
Mus musculus [11] = test: Induction of glycemic control in diet-induced obese C57BL/6 mouse assessed as decrease in total cholesterol level at 100 nmol/kg, sc treated for 40 days administered on every 4 days; assay type: functional, organism-based; conditions: time 40.0 day; outline: as §3
Mus musculus [12] = test: Induction of glycemic control in db/db mouse assessed as reduction in blood glucose level at 30 nmol/kg, sc measured after 48 hrs; assay type: functional, organism-based
Mus musculus [13] = test: Induction of glycemic control in db/db mouse assessed as reduction in large lipid droplets in liver at 10 to 30 nmol/kg, sc treated for 8 weeks administered on every 2 days by H and E staining based analysis; assay type: functional, organism-based; conditions: dose 10-30 nmol/kg; outline: as §1
Pancreatic islet = test: Induction of insulin secretion in C57BL6/J mouse pancreatic islet at 10 to 100 nM incubated for 24 hrs in presence of 2.5 mM glucose by ELISA; assay type: functional, cell-based; conditions: dose 10-100 nM
Mus musculus [14] = test: Induction of glycemic control in db/db mouse assessed as reduction in polydipsia at 10 to 30 nmol/kg, sc treated for 8 weeks administered on every 2 days; assay type: functional, organism-based; conditions: dose 10-30 nmol/kg; outline: as §2
Mus musculus [15] = test: Induction of glycemic control in db/db mouse assessed as reduction in proportion of iWAT weight to total body weight at 10 to 30 nmol/kg, sc treated for 8 weeks administered on every 2 days; assay type: functional, organism-based; conditions: dose 10-30 nmol/kg; outline: as §2
Mus musculus [16] = test: Induction of glycemic control in db/db mouse assessed as reduction in hepatocyte ballooning at 10 to 30 nmol/kg, sc treated for 8 weeks administered on every 2 days by H and E staining based analysis; assay type: functional, organism-based; conditions: dose 10-30 nmol/kg; outline: as §1
Mus musculus [17] = test: Effect on ALT level in diet-induced obese C57BL/6 mouse at 3 to 100 nmol/kg, sc treated for 40 days administered on every 4 days; assay type: functional, organism-based; conditions: dose 3-100 nmol/kg, time 40.0 day
Mus musculus [18] = test: Effect on brown adipose tissue weight in db/db mouse at 10 to 30 nmol/kg, sc treated for 8 weeks administered on every 2 days; assay type: functional, organism-based; conditions: dose 10-30 nmol/kg; outline: as §2
Mus musculus [19] = test: Induction of glycemic control in db/db mouse assessed as reduction in blood glucose level administered subcutaneously measured upto 120 hrs; assay type: functional, organism-based; conditions: dose 1-100 nmol/kg, route sc
Mus musculus [20] = test: Induction of glycemic control in diet-induced obese C57BL/6 mouse assessed as increase in lean mass at 3 to 100 nmol/kg, sc treated for 40 days administered on every 4 days; assay type: functional, organism-based; conditions: dose 3-100 nmol/kg, time 40.0 day; outline: as §3
Mus musculus [21] = test: Induction of glycemic control in db/db mouse assessed as reduction in blood glucose level at 1 to 100 nmol/kg, sc measured upto 120 hrs; assay type: functional, organism-based
Outline: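 db/db mice, three per dose group, got a single sc dose of 1, 3, 10, 30 or 100 nmol/kg, with a PBS control. Blood glucose was measured before dosing and at multiple time points after. EC50 was derived from the dose–response profiles by nonlinear regression. Mean ± SEM.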

Mus musculus [22] = test: Induction of glycemic control in diet-induced obese C57BL/6 mouse assessed as increase in proportion of small adipocytes at 3 to 100 nmol/kg, sc treated for 40 days administered on every 4 days by H and E staining based analysis; assay type: functional, organism-based; conditions: dose 3-100 nmol/kg, time 40.0 day; outline: as §3
Mus musculus [23] = test: Inhibition of fatty liver in GAN-DIO-NASH C57BL/6JNarl mouse assessed as improvement in liver health at 30 nmol/kg, sc qd for 70 days; assay type: functional, organism-based; conditions: time 70.0 day
Outline: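 Male GAN-DIO-NASH mice on GAN diet dosed daily with PBS or 5–30 nmol/kg for 10 weeks; body weight, fat mass and ALT on days 0 and 70, liver H&E at 20×, liver triglycerides post-treatment; mean ± SEM, ANOVA or Student's t test.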

Mus musculus [24] = test: Induction of glycemic control in diet-induced obese C57BL/6 mouse assessed as decrease in proportion of large adipocytes at 3 to 100 nmol/kg, sc treated for 40 days administered on every 4 days by H and E staining based analysis; assay type: functional, organism-based; conditions: dose 3-100 nmol/kg, time 40.0 day; outline: as §3
Mus musculus [25] = test: Effect on heart weight in db/db mouse at 10 to 30 nmol/kg, sc treated for 8 weeks administered on every 2 days; assay type: functional, organism-based; conditions: dose 10-30 nmol/kg; outline: as §2

fold change (FC) (Albumin): 8
Compound: CCCCCCCCCCCCCCCC(=O)N[C@@H](CCC(=O)NCCCC[C@H](NC(=O)CCOCCOCCOCCOCCNC(=O)CCc1cn(CC(=O)N[C@@H](CCC(=O)NCCCC[C@H](NC(=O)[C@H](C)NC(=O)[C@H](C)NC(=O)[C@H](CCC(N)=O)NC(=O)CNC(=O)[C@H](CCC(=O)O)NC(=O)[C@H](CC(C)C)NC(=O)[C@H](Cc2ccc(O)cc2)NC(=O)[C@H](CO)NC(=O)[C@H](CO)NC(=O)[C@@H](NC(=O)[C@H](CC(=O)O)NC(=O)[C@H](CO)NC(=O)[C@@H](NC(=O)[C@H](Cc2ccccc2)NC(=O)[C@@H](NC(=O)CNC(=O)[C@H](CCC(=O)O)NC(=O)[C@H](C)NC(=O)[C@@H](N)Cc2cnc[nH]2)[C@@H](C)O)[C@@H](C)O)C(C)C)C(=O)N[C@@H](CCC(=O)O)C(=O)N[C@@H](Cc2ccccc2)C(=O)N[C@H](C(=O)N[C@@H](C)C(=O)N[C@@H](Cc2c[nH]c3ccccc23)C(=O)N[C@@H](CC(C)C)C(=O)N[C@H](C(=O)N[C@@H](CCCNC(=N)N)C(=O)NCC(=O)N[C@@H](CCCNC(=N)N)C(=O)NCC(=O)O)C(C)C)[C@@H](C)CC)C(=O)O)nn1)C(=O)NCCOCCOCCOCCOCCC(=O)N[C@@H](CCCCNC(=O)CC[C@H](NC(=O)CCCCCCCCCCCCCCC)C(=O)O)C(=O)OC)C(=O)O

Compound: CCCCCCCCCCCCCCCC(=O)N[C@@H](CCC(=O)NCCCC[C@@H](NC(=O)CCOCCOCCOCCOCCNC(=O)CCc1cn(CC(=O)N[C@@H](CCC(=O)NCCCC[C@H](NC(=O)[C@H](C)NC(=O)[C@H](C)NC(=O)[C@H](CCC(N)=O)NC(=O)CNC(=O)[C@H](CCC(=O)O)NC(=O)[C@H](CC(C)C)NC(=O)[C@H](Cc2ccc(O)cc2)NC(=O)[C@H](CO)NC(=O)[C@H](CO)NC(=O)[C@@H](NC(=O)[C@H](CC(=O)O)NC(=O)[C@H](CO)NC(=O)[C@@H](NC(=O)[C@H](Cc2ccccc2)NC(=O)[C@@H](NC(=O)CNC(=O)[C@H](CCC(=O)O)NC(=O)C(C)(C)NC(=O)[C@@H](N)Cc2cnc[nH]2)[C@@H](C)O)[C@@H](C)O)C(C)C)C(=O)N[C@@H](CCC(=O)O)C(=O)N[C@@H](Cc2ccccc2)C(=O)N[C@H](C(=O)N[C@@H](C)C(=O)N[C@@H](Cc2c[nH]c3ccccc23)C(=O)N[C@@H](CC(C)C)C(=O)N[C@H](C(=O)N[C@@H](CCCNC(=N)N)C(=O)NCC(=O)N[C@@H](CCCNC(=N)N)C(=O)NCC(=O)O)C(C)C)[C@@H](C)CC)C(=O)O)nn1)C(=O)NCCOCCOCCOCCOCCC(=O)N[C@H](CCCCNC(=O)CC[C@@H](NC(=O)CCCCCCCCCCCCCCCCC(=O)O)C(=O)O)C(=O)O)C(=O)O
EC50 [1]: 43.3 nM
EC50 [2]: 0.92 nM

Activity (Mus musculus [10]): Active
EC50 (Mus musculus [21]): 9.24 nM
Compound: CC[C@H](C)[C@H](NC(=O)[C@H](Cc1ccccc1)NC(=O)[C@H](CCC(=O)O)NC(=O)[C@H](CCCCNC(=O)COCCOCCNC(=O)COCCOCCNC(=O)CC[C@H](NC(=O)CCCCCCCCCCCCCCCCC(=O)O)C(=O)O)NC(=O)[C@H](C)NC(=O)[C@H](C)NC(=O)[C@H](CCC(N)=O)NC(=O)CNC(=O)[C@H](CCC(=O)O)NC(=O)[C@H](CC(C)C)NC(=O)[C@H](Cc1ccc(O)cc1)NC(=O)[C@H](CO)NC(=O)[C@H](CO)NC(=O)[C@@H](NC(=O)[C@H](CC(=O)O)NC(=O)[C@H](CO)NC(=O)[C@@H](NC(=O)[C@H](Cc1ccccc1)NC(=O)[C@@H](NC(=O)CNC(=O)[C@H](CCC(=O)O)NC(=O)C(C)(C)NC(=O)[C@@H](N)Cc1cnc[nH]1)[C@@H](C)O)[C@@H](C)O)C(C)C)C(=O)N[C@@H](C)C(=O)N[C@@H](Cc1c[nH]c2ccccc12)C(=O)N[C@@H](CC(C)C)C(=O)N[C@H](C(=O)N[C@@H](CCCNC(=N)N)C(=O)NCC(=O)N[C@@H](CCCNC(=N)N)C(=O)NCC(=O)O)C(C)C
Activity (Mus musculus [3]): Active
Activity (Mus musculus [4]): 17.7 mmol/L
Activity (Mus musculus [5]): No effect
Activity (Mus musculus [6]): inactive
Activity (Mus musculus [7]): inactive
Activity (Mus musculus [8]): Active
Activity (Mus musculus [9]): Active
Activity (Mus musculus [11]): Active
Activity (Mus musculus [12]): inactive
Activity (Mus musculus [13]): Active
Activity (Pancreatic islet): inactive
Activity (Mus musculus [14]): Active
Activity (Mus musculus [15]): Active
Activity (Mus musculus [16]): Active
Activity (Mus musculus [17]): No effect
Activity (Mus musculus [18]): No effect
Activity (Mus musculus [19]): Dose-dependent-effect
Activity (Mus musculus [20]): inactive
Activity (Mus musculus [22]): inactive
inhibition (Mus musculus [23]): Active
Activity (Mus musculus [24]): inactive
Activity (Mus musculus [25]): No effect
